Test [1] deals with T1, Cytosolic phospholipase A2 (Homo sapiens) (UniProt P47712).
T1 sequence (whole entry): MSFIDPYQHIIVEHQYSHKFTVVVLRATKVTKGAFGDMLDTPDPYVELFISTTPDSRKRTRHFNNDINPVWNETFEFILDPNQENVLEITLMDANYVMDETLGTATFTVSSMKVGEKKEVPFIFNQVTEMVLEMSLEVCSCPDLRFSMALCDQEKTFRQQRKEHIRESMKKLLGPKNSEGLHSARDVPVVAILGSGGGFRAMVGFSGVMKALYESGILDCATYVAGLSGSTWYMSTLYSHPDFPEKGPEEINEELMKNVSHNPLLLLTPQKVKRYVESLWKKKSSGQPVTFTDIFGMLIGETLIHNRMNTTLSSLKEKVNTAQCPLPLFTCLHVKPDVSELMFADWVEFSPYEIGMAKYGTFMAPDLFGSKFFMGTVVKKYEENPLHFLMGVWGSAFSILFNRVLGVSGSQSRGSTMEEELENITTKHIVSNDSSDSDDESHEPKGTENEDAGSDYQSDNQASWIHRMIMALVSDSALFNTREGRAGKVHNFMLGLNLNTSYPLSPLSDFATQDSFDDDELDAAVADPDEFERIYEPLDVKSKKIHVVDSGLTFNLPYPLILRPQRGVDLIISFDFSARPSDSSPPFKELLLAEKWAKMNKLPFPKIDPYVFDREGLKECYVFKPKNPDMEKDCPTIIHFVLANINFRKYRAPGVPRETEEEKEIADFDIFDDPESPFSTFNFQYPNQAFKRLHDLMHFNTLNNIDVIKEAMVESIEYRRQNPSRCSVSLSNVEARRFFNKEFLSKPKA
The experiment in a line: Percent inhibition of human GIVA PLA2 by the compound at a concentration (mole fraction) of 0.01. The procedure, abridged:
(§1)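 GIVA PLA2 activity measured on mixed micelles of TX-100 (400 μM), 1-palmitoyl-2-[14C]arachidonoyl PC (97 μM) and PIP2 (3 μM, 0.6 mol %). Inhibitor surface mole fraction varied within the micelles; percent inhibition calculated relative to a DMSO control. Xi(50) is the mole fraction giving 50% inhibition, obtained by a logarithmic or linear fit.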

For test [2], the target named is T1, Cytosolic phospholipase A2 (Homo sapiens). Briefly: Mole fraction of compound in the total substrate interface required to inhibit human GIVA PLA2 by 50%. The procedure, abridged: as §1
The target is the same in test [3]. The experiment in a line: Percent inhibition of human GIVA PLA2 by the compound at a concentration (mole fraction) of 0.02. The procedure, abridged: as §1
Test [4] shares this target. The experiment in a line: Percent inhibition of human GIVA PLA2 by the compound at a concentration (mole fraction) of 0.05. The procedure, abridged: as §1
For test [5], the system named is Rattus norvegicus. Briefly: Compound was tested for in vivo antiinflammatory activity in rat. The class given is functional, organism-based. The procedure, abridged:
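Carrageenan paw edema in Fisher 344 rats (150–200 g), both sexes. Edema induced by 0.1 mL 2% w/v carrageenan in saline, intradermal into the right footpad. Compound suspended in Tween 80/water and given ip at the same time. Rats killed at 3.5 h, injected minus uninjected paw weight taken, and % inhibition calculated vs water controls. Four concentrations tested, two groups of five; mean of two experiments.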

Test [6] is filed under the species Mus musculus. The experiment in a line: Tested on P388D1 macrophage-like cell line (AA-derived products) for inhibition of the GIVA PLA2 in the long-term lipopolysaccharide. The class given is functional, organism-based.
Test [7] is filed under the species Mus musculus. The experiment in a line: Tested on P388D1 macrophage-like cell line (PGE2 production) for inhibition of the GIVA PLA2 in the long-term lipopolysaccharide. The class given is functional, organism-based. The procedure, abridged:
(§2)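 P388D1 murine macrophages plated at 10^6 cells/well and left to adhere overnight. Starved 1 h in 0.2% FCS medium. Compound added in DMSO (<0.5% v/v) 30 min before 100 ng/mL LPS for 18 h. Medium PGE2 measured by enzyme immunoassay and normalized to DMSO/LPS controls. IC50 taken from a logarithmic fit.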

Test [8] has as its system Rattus norvegicus. The experiment in a line: Compound was tested for in vivo analgesic activity in rat. Format: functional.
The target of test [9] is T1, Cytosolic phospholipase A2 (Homo sapiens). Briefly: Percent inhibition of human GIVA PLA2 by the compound at a concentration (mole fraction) of 0.08. The procedure, abridged: as §1
The species entered for test [10] is Mus musculus. The experiment in a line: Compound was tested on P388D1 macrophage-like cell line (AA-derived products) for inhibition of the GIVA PLA2 in the long-term lipopolysaccharide. Format: functional, organism-based.
For test [11], the species on record is Mus musculus. The experiment in a line: Compound was tested on P388D1 macrophage-like cell line (PGE2 production) for inhibition of the GIVA PLA2 in the long-term lipopolysaccharide. The class given is functional, organism-based. The procedure, abridged:
as §2

[12] abbreviates: in the assay text read “of 0.091” for “of 0.01”.

From ChEMBL document CHEMBL1148355, “Inhibition of group IVA cytosolic phospholipase A2 by novel 2-oxoamides in vitro, in cells, and in vivo” (J Med Chem, 2004) come the findings set out here.

Molecules are shown by their SMILES.

In turn, `CCCCCCCCCCCCCC(=O)C(=O)N1CCC[C@H]1CCC(=O)O` had an inhibition in test [1] (setting [12]) of 24%.
As to `NC(=O)C(=O)CCCCc1ccccc1`, the inhibition in test [1] was 0%.
Take `CCCCCCCCCCCCCC(=O)C(N)=O`: the inhibition in test [1] was 0%.
Consider `CCCCCCCCCCCCCC(=O)C(=O)N[C@@H](CCCC)CCC(=O)O`, for which the X1(50) in [2] amounted to 0.01.
In [2], `CCCCCCCCCCOC[C@@H](CCC(=O)O)NC(=O)C(=O)CCCCCCCCCC` returned an X1(50) of 0.047.
As for `CCCCCCCCCCCCCCC(=O)C(=O)NCCCCC`, the inhibition in test [3] is 22%.
Consider `CCCCCCC(=O)C(=O)NCCCC(=O)O`, for which the inhibition in [4] amounted to 0%.
For the compound `CCCCCCCCCCCCCCC(=O)C(=O)NCCCC(=O)O`, the EC50 in the test on Rattus norvegicus [5] is 0.01 mmol/kg. Further, the IC50 was 8.6 µM in the test filed under Mus musculus [6] and 7.8 µM in the test listed under Mus musculus [7]. This compound had an Analgesic activity in the test with Rattus norvegicus [8] of 93%. This compound returned an X1(50) in [2] of 0.017.
In [2], `CCCCCCCCCCCCCC(=O)C(=O)N[C@H](CCC(=O)O)Cc1ccccc1` registered an X1(50) of 0.035.
Compound `CCCCCCCCCCCCCCCC(=O)NCCCC(=O)O` came in with an inhibition in test [9] of 22%.
In turn, `CCCCCCCCCCOC[C@H](CCC(=O)O)NC(=O)C(=O)CCCCCCCCCC` returned an X1(50) in test [2] of 0.045.
In [4], `CCCCCCCC/C=C\CCCCCCCCNC(=O)C(=O)CCCCCCCCCCCCCC` registered an inhibition of 0%.
With `CCCCCCCCCCC(=O)C(=O)N[C@@H](CCCC)CCC(=O)O`, the IC50 worked out at 7.6 µM in the test filed under Mus musculus [10] and 5.8 µM in the test listed under Mus musculus [11]. The EC50 with Rattus norvegicus [5] is 0.1 mmol/kg. In the test on Rattus norvegicus [8], this compound yielded an Analgesic activity of 63%. For the same compound, the X1(50) in test [2] was 0.009.
With `CCCCCCCC/C=C\CCCCCCCCNC(=O)C(=O)CCCCC`, in test [1], the inhibition came out at 0%.
Compound `CCCCCCCCCCCCCCC(=O)C(=O)NCCCC(=O)OC` registered an inhibition in test [9] of 0%.
Turning to `CCCCCCC(=O)C(=O)N[C@H](CCC(=O)O)Cc1ccccc1`, in [1] (setting [12]), the inhibition is 24%.
In turn, `CCCCCCCCCCCCCCCCNC(=O)C(=O)CC` registered an inhibition in test [1] of 0%.
In turn, `CCCCCCCCCCC(=O)C(=O)N[C@H](CCCC)CCC(=O)O` displayed an X1(50) in [2] of 0.068.
`CCCCCCCCCCC(=O)C(=O)N1CCC[C@H]1CCC(=O)O` had an inhibition in test [1] (setting [12]) of 0%.
The compound `CCCCCCCCCCCCCC(=O)C(=O)N[C@@H](C)CCC(=O)O` gave an X1(50) in [2] of 0.021.
As to `CCCCCCCCCCCCCC(=O)C(=O)N[C@H](CCC(=O)O)CC(C)C`, the values for the IC50 in the test listed under Mus musculus [10] and in the test listed under Mus musculus [11] were 4.6 µM and 10 µM, respectively. Also, the EC50 with Rattus norvegicus [5] turned out to be 0.008 mmol/kg. In addition, the Analgesic activity in the test on Rattus norvegicus [8] is 69%. Also, the X1(50) in test [2] was found to be 0.017.
`CCCCCCCCCCC(=O)C(=O)N[C@H](CCC(=O)O)CC(C)C` registered an X1(50) in test [2] of 0.021.
